For data set [1], the system named is Mus musculus. Description: Neurotoxicity in Swiss Webster mouse assessed as induction of motor impairment at 5 mg/kg administered via oral gavage measured after 10 to 60 mins by rotarod method. In kind it is toxicity, organism-based. The note with it: in vivo. Summed up:
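Female Swiss Webster mice were given diazepam 5 mg/kg by oral gavage as the positive control. Rotarod performance was tested 10, 30 and 60 min after dosing.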

Data set [2] is described as follows: Cmax in Wistar rat brain at 10 mg/kg, ip administered as single dose measured at 5 to 720 mins post dose by HPLC-MS/MS analysis. In kind it is ADME, organism-based. Set-up: dose 10 mg/kg, route intraperitoneal. Summed up: (§1)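 Male Wistar rats (250-350 g) given a single 10 mg/kg i.p. dose of a 5 mg/ml suspension in 85% distilled water, 14% propylene glycol, 1% Tween 80. Three rats per time point (5, 20, 60, 180, 720 min). Blood and brain were collected after sacrifice. Drug was recovered by solid phase extraction and quantified by HPLC-MS/MS.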

A short description of data set [3]: Tmax in Wistar rat brain at 10 mg/kg, ip administered as single dose by HPLC-MS/MS analysis. In kind it is ADME, organism-based. Summed up: (§2)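 Male Wistar rats (250–350 g) received a single i.p. dose of 10 mg/kg as a 5 mg/ml suspension in 85% water, 14% propylene glycol and 1% Tween 80. Three rats per time point were sacrificed at 5, 20, 60, 180 and 720 min for plasma and brain. Samples were cleaned up by solid-phase extraction and quantified by HPLC-MS/MS.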

The nature of data set [4]: Metabolic stability in human liver microsomes assessed as parent compound remaining at 10 uM after 60 mins by LC-MS analysis. The note with it: read-out: Stability. In kind it is ADME, microsome. Summed up: (§3)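 The 60 min samples of the microsomal incubation (10 μM compound, human or mouse liver microsomes at 0.5 mg/mL, NADPH regenerating system, 37 °C) were analysed by LC-MS. Detection used SIM mode with dual ESI/APCI ionization, calibrated to the retention times and masses of the parent and its O-demethylated metabolites. Peak intensities were measured.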

The subject of data set [5] is Mus musculus. Nature of the data set: Neurotoxicity in Swiss Webster mouse assessed as induction of motor impairment at 40 mg/kg administered via oral gavage measured after 10 to 60 mins by rotarod method. In kind it is toxicity, organism-based. The conditions noted are these: in vivo. Summed up:
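Female mice were given a single oral gavage dose of 40 mg/kg, either in 50% PBS/40% propylene glycol/10% DMSO or, for poorly soluble compounds, in 2% polyethylene glycol plus 2.5% hydroxymethyl cellulose. Rotarod performance was tested 10, 30 and 60 min after dosing, with diazepam 5 mg/kg as positive control.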
A general note: In the rotarod test animals must keep their balance on a rotating rod.

Data set [6] can be described thus: Drug metabolism in human liver microsomes assessed as CYP450 mediated-O-demethylated 7-hydroxy-2-(6-hydroxypyridin-3-yl)-2H-pyrazolo[4,3-c]quinolin-3(5H)-one metabolite formation after 60 mins by LC-MS analysis. In kind it is ADME. The conditions noted are these: 1 h. Summed up: (§4)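 The 60-min samples from the human or mouse liver microsome incubations (10 µM compound, 0.5 mg/mL protein, NADPH regenerating system, 37 °C, pH 7.4) were run on LC-MS in SIM mode with dual ESI/APCI ionization. The method was calibrated to each component's retention time and mass, and the peak intensities of the parent and O-demethylated metabolites were measured.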

Data set [7] is described as follows: Drug metabolism in mouse liver microsomes assessed as CYP450 mediated-O-demethylated 7-hydroxy-2-(6-methoxypyridin-3-yl)-2H-pyrazolo[4,3-c]quinolin-3(5H)-one metabolite formation after 60 mins by LC-MS analysis. In kind it is ADME. The conditions noted are these: 1 h. In outline: as §4
Background: Liver microsomes are a subcellular fraction often used to study metabolism.

Data set [8] is described as follows: Terminal elimination half-life in Wistar rat plasma at 10 mg/kg, ip administered as single dose by HPLC-MS/MS analysis. In kind it is ADME, organism-based. The note with it: read-out: beta t1/2 (converted). In outline: as §2
A short description of data set [9]: Metabolic stability in mouse liver microsomes assessed as parent compound remaining at 10 uM after 60 mins by LC-MS analysis. In kind it is ADME, microsome. The note with it: read-out: Stability. In outline:
as §3

Another data set relates to Brain. Description: AUC (0 to 12 hrs) in Wistar rat brain at 10 mg/kg, ip administered as single dose by HPLC-MS/MS analysis. Set-up: dose 10 mg/kg, time < 12 hr, route intraperitoneal. In kind it is ADME, organism-based. The note with it: in vivo.
Data set [10] can be described thus: Drug metabolism in mouse liver microsomes assessed as CYP450 mediated-O-demethylated 2-(6-hydroxy-3-pyridyl)-7-(trideuteriomethoxy)-5H-pyrazolo[4,3-c]quinolin-3-one metabolite formation after 60 mins by LC-MS analysis. In kind it is ADME. The note with it: 1 h. Summed up: as §4
Data set [11] can be described thus: Terminal elimination half-life in Wistar rat brain at 10 mg/kg, ip administered as single dose by HPLC-MS/MS analysis. In kind it is ADME, organism-based. The note with it: read-out: beta t1/2 (converted). In outline: as §2
In the next data set the test system is HepG2. Nature of the data set: Cytotoxicity against human HepG2 cells assessed as reduction in cell viability up to 400 uM after 48 hrs by CellTiter-Glo assay. In kind it is cell-based. The note with it: hepg2, 48 h. Summed up:
(§5)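 HEK293T and HepG2 cells grown in high-glucose DMEM with non-essential amino acids, 10 mM HEPES, penicillin/streptomycin and 10% heat-inactivated FBS. Cells were harvested with trypsin and plated; compound was pin-transferred 3 h later. Incubation was 48 h, then CellTiter-Glo luminescence was read. Controls were DMSO (negative) and a cytotoxic aminoketone (positive). Quadruplicates, three independent runs, normalized to controls, nonlinear regression.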
Background: In ATP-based viability assays light output follows the ATP content of the culture.

Data set [12] concerns the target Voltage-gated inwardly rectifying potassium channel KCNH2 (Homo sapiens, UniProt Q12809). Nature of the data set: Displacement of [3H]-dofetilide from human ERG expressed in HEK cell membranes at >10 uM after 60 to 90 mins by scintillation counting.
For another data set, the system named is HEK-293T. Nature of the data set: Cytotoxicity against HEK293T cells assessed as reduction in cell viability up to 400 uM after 48 hrs by CellTiter-Glo assay. In kind it is cell-based. The conditions noted are these: human. Summed up: as §5
Data set [13] in a line: Cmax in Wistar rat plasma at 10 mg/kg, ip administered as single dose measured at 5 to 720 mins post dose by HPLC-MS/MS analysis. In kind it is ADME, organism-based. Set-up: dose 10 mg/kg, route intraperitoneal. In outline: as §1
Data set [14] is described as follows: Drug metabolism in human liver microsomes assessed as CYP450 mediated-O-demethylated 7-hydroxy-2-(6-methoxypyridin-3-yl)-2H-pyrazolo[4,3-c]quinolin-3(5H)-one metabolite formation after 60 mins by LC-MS analysis. In kind it is ADME. The note with it: 1 h. Summed up: as §4
Data set [15] in a line: Tmax in Wistar rat plasma at 10 mg/kg, ip administered as single dose by HPLC-MS/MS analysis. In kind it is ADME, organism-based. Summed up: as §2
A short description of data set [16]: Drug metabolism in mouse liver microsomes assessed as CYP450 mediated-O-demethylated 7-hydroxy-2-(6-hydroxypyridin-3-yl)-2H-pyrazolo[4,3-c]quinolin-3(5H)-one metabolite formation after 60 mins by LC-MS analysis. The conditions noted are these: 1 h. In kind it is ADME. Summed up:
as §4

The nature of data set [17]: AUC (0 to 12 hrs) in Wistar rat plasma at 10 mg/kg, ip administered as single dose by HPLC-MS/MS analysis. In kind it is ADME, organism-based. Set-up: time < 12 hr, dose 10 mg/kg, route intraperitoneal.
Data set [18] is described as follows: Drug metabolism in human liver microsomes assessed as CYP450 mediated-O-demethylated 2-(6-hydroxy-3-pyridyl)-7-(trideuteriomethoxy)-5H-pyrazolo[4,3-c]quinolin-3-one metabolite formation after 60 mins by LC-MS analysis. In kind it is ADME. The conditions noted are these: 1 h. In outline:
as §4

Data set [19] can be described thus: Ratio of brain AUC (0 to t) to plasma AUC (0 to t), Kp of the compound in Wistar rat at 10 mg/kg, ip administered as single dose by HPLC-MS/MS analysis. In kind it is ADME, organism-based.
Data set [20] can be described thus: Drug metabolism in human liver microsomes assessed as CYP450 mediated-O-demethylated 2-(4-hydroxyphenyl)-7-(trideuteriomethoxy)-5H-pyrazolo[4,3-c]quinolin-3-one metabolite formation after 60 mins by LC-MS analysis. The note with it: 1 h. In kind it is ADME. Summed up:
as §4

Data set [21] can be described thus: Drug metabolism in mouse liver microsomes assessed as CYP450 mediated-O-demethylated 7-hydroxy-2-(4-hydroxyphenyl)-2H-pyrazolo[4,3-c]quinolin-3(5H)-one metabolite formation after 60 mins by LC-MS analysis. In kind it is ADME. The note with it: 1 h. In outline:
as §4

Data set [22] in a line: Drug metabolism in mouse liver microsomes assessed as CYP450 mediated-O-demethylated 7-hydroxy-2-(4-methoxyphenyl)-2H-pyrazolo[4,3-c]quinolin-3(5H)-one metabolite formation after 60 mins by LC-MS analysis. In kind it is ADME. The note with it: 1 h. In outline: as §4
Data set [23] is described as follows: Drug metabolism in human liver microsomes assessed as CYP450 mediated-O-demethylated 7-hydroxy-2-(4-methoxyphenyl)-2H-pyrazolo[4,3-c]quinolin-3(5H)-one metabolite formation after 60 mins by LC-MS analysis. In kind it is ADME. The note with it: 1 h. Summed up:
as §4

The subject of a further data set is Liver. Description: Half life in human liver microsomes at 10 uM by LC-MS/MS analysis. In kind it is ADME, microsome. In outline:
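Compound at 10 μM final was preincubated 5 min at 37 °C with NADPH regenerating system in phosphate buffer, pH 7.4. Human or mouse liver microsomes (0.5 mg/mL protein) were added to start the reaction. Samples were taken at 0 (no microsomes) and 10–60 min and measured by LC-MS/MS against an internal standard. Half-life = 0.693/k, with k the slope of ln peak-area ratio versus time. Three experiments, each in duplicate.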

Data set [24] in a line: Drug metabolism in human liver microsomes assessed as CYP450 mediated-O-demethylated 7-hydroxy-2-(4-hydroxyphenyl)-2H-pyrazolo[4,3-c]quinolin-3(5H)-one metabolite formation after 60 mins by LC-MS analysis. In kind it is ADME. The conditions noted are these: 1 h. Summed up:
as §4

Data set [25] in a line: Drug metabolism in mouse liver microsomes assessed as CYP450 mediated-O-demethylated 2-(4-hydroxyphenyl)-7-(trideuteriomethoxy)-5H-pyrazolo[4,3-c]quinolin-3-one metabolite formation after 60 mins by LC-MS analysis. In kind it is ADME. The note with it: 1 h. Summed up:
as §4

Molecules are shown by their SMILES.

Sequence of Voltage-gated inwardly rectifying potassium channel KCNH2 (Q12809 whole entry): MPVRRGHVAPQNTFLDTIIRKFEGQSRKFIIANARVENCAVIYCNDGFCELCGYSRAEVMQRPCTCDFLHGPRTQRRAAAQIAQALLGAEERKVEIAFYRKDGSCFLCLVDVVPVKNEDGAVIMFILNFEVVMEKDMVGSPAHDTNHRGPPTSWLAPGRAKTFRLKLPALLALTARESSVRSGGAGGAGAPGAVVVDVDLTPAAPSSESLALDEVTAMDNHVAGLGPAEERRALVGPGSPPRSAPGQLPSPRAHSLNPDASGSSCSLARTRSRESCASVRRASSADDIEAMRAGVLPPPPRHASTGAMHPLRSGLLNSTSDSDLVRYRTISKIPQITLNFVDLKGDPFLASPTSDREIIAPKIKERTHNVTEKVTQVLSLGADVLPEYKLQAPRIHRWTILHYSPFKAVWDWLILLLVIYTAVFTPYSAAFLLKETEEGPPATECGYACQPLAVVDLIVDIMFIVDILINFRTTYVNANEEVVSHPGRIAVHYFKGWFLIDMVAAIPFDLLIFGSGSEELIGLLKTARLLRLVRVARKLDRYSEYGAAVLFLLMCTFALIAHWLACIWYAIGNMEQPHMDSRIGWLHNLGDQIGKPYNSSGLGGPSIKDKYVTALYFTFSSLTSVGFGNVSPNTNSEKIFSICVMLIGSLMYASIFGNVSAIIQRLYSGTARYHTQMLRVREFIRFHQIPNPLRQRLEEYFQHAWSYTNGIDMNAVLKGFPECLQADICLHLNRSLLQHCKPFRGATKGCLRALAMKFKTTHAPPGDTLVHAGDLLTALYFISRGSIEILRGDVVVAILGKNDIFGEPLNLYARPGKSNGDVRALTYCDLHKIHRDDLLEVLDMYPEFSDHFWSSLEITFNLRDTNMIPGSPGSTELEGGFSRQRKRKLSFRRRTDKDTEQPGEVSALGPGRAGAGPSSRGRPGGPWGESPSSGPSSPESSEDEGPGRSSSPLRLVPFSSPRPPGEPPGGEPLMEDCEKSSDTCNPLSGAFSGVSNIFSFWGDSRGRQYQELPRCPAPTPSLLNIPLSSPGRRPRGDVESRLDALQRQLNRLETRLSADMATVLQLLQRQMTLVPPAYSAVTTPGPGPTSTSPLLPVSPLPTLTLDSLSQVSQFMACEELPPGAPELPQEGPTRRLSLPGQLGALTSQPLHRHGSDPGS

For the compound `CN1C(=O)CN=C(c2ccccc2)c2cc(Cl)ccc21` [DIAZEPAM], the Activity entry in the data set on Mus musculus [1] is “Toxic”.

For `[2H]C([2H])([2H])Oc1ccc2c3nn(-c4ccc(OC)nc4)c(=O)c-3c[nH]c2c1`, the Cmax (in general, the maximum level reached in the sampled fluid or tissue) in data set [2] was 215 ng/g; in data set [13], 1250 ng/mL. Further, the Tmax (commonly the time at which the peak concentration occurs) in [3] stood at 1.67 h; in [15], 1 h. The remaining at 1 h, 10 µM in [4] is 92.3%; in data set [9] it was 91.4%. Also, the Activity entry in the data set on Mus musculus [5], in the data set on HepG2 and in the data set with HEK-293T was “Non-Toxic” throughout. For the same compound, the Drug metabolism result in data set [6], in [7], in data set [10], in [14], in [16] and in [18] was “Metabolite_Detected” throughout. In addition, the results for the half-life in data set [8] and in data set [11] were 18 h and 9.07 h, respectively. For the same compound, the AUC with Brain was determined as 1502.14 ng·h/g. For the same compound, the “inhibition (INH)” value in data set [12] was “Not Active”. Besides, in data set [17], the AUC(0-t) (usually the area under the concentration-time curve up to a stated or last time point) at 12 h is 6020 ng·h/mL.

Take `[2H]C([2H])([2H])Oc1ccc2c3nn(-c4ccc(OC)cc4)c(=O)c-3c[nH]c2c1`: the Cmax in [2] was 657 ng/g; in [13], 3740 ng/mL. In data set [19], the Kp – broadly, tissue or fluid exposure divided by exposure in the circulation – is reported as 0.16. Further, the values for the Tmax in data set [3] and in data set [15] were 2.11 h and 1.67 h, respectively. The remaining at 1 h, 10 µM in data set [4] was found to be 92%; in [9], 93.2%. Further, the Activity entry in the data set with Mus musculus [5], with HepG2 and with HEK-293T was “Non-Toxic” each time. Moreover, the Drug metabolism result in data set [20], in data set [21], in data set [22], in data set [23], in data set [24] and in data set [25] was “Metabolite_Detected” in each case. Also, the half-life was 2.46 h in [8] and 2.6 h in data set [11]. This compound also yielded an AUC in the data set on Brain of 4125.92 ng·h/g. Further, the “inhibition (INH)” value in data set [12] is “Not Active”. The compound also registered a t1/2 with Liver of 11.1 h. For the same compound, the AUC(0-t) at 12 h in data set [17] stood at 25300 ng·h/mL.

The values are drawn from ChEMBL document CHEMBL4033790, “Design and Synthesis of Novel Deuterated Ligands Functionally Selective for the γ-Aminobutyric Acid Type A Receptor (GABAAR) α6 Subtype with Improved Metabolic Stability and Enhanced Bioavailability” (J Med Chem, 2018).
